Only some compounds are listed: those with a hit (about 0.9% of all), similar ones and a draw of the others.
ABCG2 inh – human ABCG2 inhibition, ABCB1 as counter-screen; 190,000 tested, 0.1% active; inhibition, % at 6.6 µM; AID 1325; IgMXP3 cells, JC-1 efflux, flow cytometry;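 active = inhibition above 80%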
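Assay system – ABCG2 IgMXP3 and barcoded ABCB1 CCRF-Adr cell mix · Input – 3 million cells/mL in well · Reagent – JC-1 fluorescent substrate · Compound – single test compound dose, 6.6 µM final · Timing – 10 min exposure at 25 °C with rotation, no wash · Detection – flow cytometry of retained JC-1 fluorescence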
ABCB1 block – inhibitors of human ABCB1 transporter, ABCG2 counter-screen | CCRF-Adr cells, JC-1 efflux, flow cytometry | 190,000 tested, 0.067% active | inhibition, % at 6.6 µM; in the data active = inhibition above about 40%;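 note: higher value means more JC-1 retained so stronger ABCB1 efflux block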
RGS8-Gao – regulators of human RGS8-Galphao interaction. P09471. response (percent of control binding), % at 10 µM. 220,000 tested, 0.34% active. multiplexed bead flow cytometry, RGS8-Galphao binding; actives lie on both sides. AID 1423; in the data active = response below about 60% or above about 140%; inactive = in between;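 note: Galphao activated as the GDP aluminium fluoride complex binding bead-coupled RGS8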
RGS4-Gao reg – human RGS4-Galphao interaction regulation; 220,000 tested, 0.33% active; Multiplexed bead flow cytometry, RGS4-Galphao binding; actives lie on both sides; binding response (% of control), % at 10 µM; in the data active = binding response below about 49% or above about 150%; inactive = in between;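 note: fluorescent Galphao activated with aluminum fluoride binding bead-coupled RGS4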
RGS7-Gao reg – human RGS7-Galphao interaction regulation; P09471; Multiplexed bead flow cytometry, RGS7-Galphao binding; actives lie on both sides; binding response (% of control), % at 10 µM; 220,000 tested, 0.35% active; AID 1439; in the data active = binding response below about 49% or above about 150%; inconclusive = no clear call, values can overlap the other calls; inactive = in between;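 note: fluorescent Galphao held in activated GDP-AlF4 state binding bead-coupled RGS7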
RGS16-Gao – regulators of human RGS16-Galphao interaction; O15492+P09471; 220,000 tested, 0.38% active; bead-based flow cytometry RGS16-Galphao binding, fluorescence; actives lie on both sides; binding response (% of control), % at 10 µM;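 note: Galphao activated by GDP with aluminum fluoride before binding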
RGS-Gao – modulates binding between human RGS4 and Galphao. shares compounds with RGS16-Gao. 1,600 tested, 99% active. multiplexed bead flow cytometry, RGS–Galpha-o binding. AID 1504. RGS4–Galpha-o binding response, % at 10 µM;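 note: fluorescently labeled Galpha-o bound to GDP with aluminium fluoride binding biotinylated RGS beads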
Biotin-avidin – biotin-avidin bead binding disruption counter-screen; 1,700 tested, under 10 active; shares compounds with RGS16-Gao; inhibition, % at 10 µM; streptavidin beads, fluorescein-biotin binding, flow cytometry;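 active = inhibition above 50%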;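 note: median green fluorescence of gated singlet beads compared with DMSO control wells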
RGS8-Gao single – RGS8-Galphao interaction regulation, single point confirmation; bead-based flow cytometry RGS8-Galphao binding, fluorescence; actives lie on both sides; binding response (% of control), % at 10 µM; 1,700 tested, 3% active; AID 1836; shares compounds with RGS16-Gao; in the data active = binding response below about 72% or above about 130%; inactive = in between;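 note: Galphao activated as GDP AlF4 complex before binding bead RGS8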
RGS7-Gao confirm – RGS7-Galphao interaction regulation, single point confirmation | 1,700 tested, 7.8% active | shares compounds with RGS16-Gao | AID 1837 | response (percent of control binding), % at 10 µM | bead-based flow cytometry RGS7-Galphao binding; actives lie on both sides; in the data active = response below about 75% or above about 130%; inactive = in between;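 note: fluorescent Galphao activated with GDP and aluminum fluoride binding bead-coupled RGS7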
RGS16-Gao single – confirmation of regulators of human RGS16-Galphao interaction. shares compounds with RGS16-Gao. bead-based flow cytometry, RGS16-Galphao binding; actives lie on both sides. response (% of control binding), % at 10 µM. 1,700 tested, 4% active. AID 1838; in the data active = response below about 74% or above about 130%; inactive = in between;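 note: Galphao activated as the GDP aluminium fluoride complex binding bead-coupled RGS16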
RGS4-Gao confirm – RGS4-Galphao interaction regulation, single point confirmation; RGS4-Galphao binding, multiplexed bead flow cytometry; actives lie on both sides; binding response (% of control), % at 10 µM; 1,700 tested, 4% active; shares compounds with RGS16-Gao; in the data active = binding response below about 74% or above about 130%; inactive = in between
RGS19-Gao conf – RGS19-Galphao interaction regulation, single point confirmation. bead-based flow cytometry RGS19-Galphao binding; actives lie on both sides. 1,700 tested, 5% active. shares compounds with RGS16-Gao. response (percent of control binding), % at 10 µM. AID 1841; in the data active = response below about 50% or above about 160%; inactive = in between
Target sequence (P09471 whole entry, looked up): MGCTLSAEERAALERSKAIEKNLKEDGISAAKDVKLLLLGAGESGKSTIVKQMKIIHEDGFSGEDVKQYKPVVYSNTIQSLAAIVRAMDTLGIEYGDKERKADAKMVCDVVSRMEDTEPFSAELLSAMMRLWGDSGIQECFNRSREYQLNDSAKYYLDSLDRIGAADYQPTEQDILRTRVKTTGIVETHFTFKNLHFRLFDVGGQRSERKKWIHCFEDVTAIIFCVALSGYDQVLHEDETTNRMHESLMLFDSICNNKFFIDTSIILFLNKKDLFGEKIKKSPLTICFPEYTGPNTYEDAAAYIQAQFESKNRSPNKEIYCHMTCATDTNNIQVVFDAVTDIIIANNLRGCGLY
Target sequence (P49795 whole entry, looked up): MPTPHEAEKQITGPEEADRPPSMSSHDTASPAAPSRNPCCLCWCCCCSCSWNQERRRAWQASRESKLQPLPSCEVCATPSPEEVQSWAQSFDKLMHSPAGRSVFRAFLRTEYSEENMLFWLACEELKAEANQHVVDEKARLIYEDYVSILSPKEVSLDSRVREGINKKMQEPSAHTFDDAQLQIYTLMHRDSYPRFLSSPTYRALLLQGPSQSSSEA
Each line names hits and unclear results; the compound was inactive in the other large screens (follow-up assays come after a bar, where shown); [ ] = remark or other dose. Unless noted, the rule behind the calls is not given here.

CC(=O)c1cccc(NC(=O)NCc2cccnc2)c1	none (no result: RGS8-Gao, RGS4-Gao reg, RGS7-Gao reg, RGS16-Gao) | Biotin-avidin inactive | RGS8-Gao single inactive | RGS7-Gao confirm inactive | RGS16-Gao single inactive | RGS4-Gao confirm inactive | RGS19-Gao conf inactive
COc1cc(C(=O)N/N=C/c2ccccn2)cc(OC)c1OC	RGS8-Gao 13.0, RGS4-Gao reg 20.4, RGS7-Gao reg inconclusive, RGS16-Gao 12.5 | Biotin-avidin inactive | RGS8-Gao single inactive | RGS7-Gao confirm inactive | RGS16-Gao single inactive | RGS4-Gao confirm inactive | RGS19-Gao conf inactive
N#CC1CCN(c2ncccc2[N+](=O)[O-])CC1	RGS4-Gao reg 282[activator], RGS7-Gao reg inconclusive (no result: ABCG2 inh, ABCB1 block) | Biotin-avidin inactive | RGS8-Gao single inactive | RGS7-Gao confirm inactive | RGS16-Gao single inactive | RGS4-Gao confirm inactive | RGS19-Gao conf inactive
Cc1cccc(OCC(=O)N2CCOCC2)c1	RGS4-Gao reg 160[activator], RGS7-Gao reg 271[activator] | Biotin-avidin inactive | RGS8-Gao single inactive | RGS7-Gao confirm inactive | RGS16-Gao single inactive | RGS4-Gao confirm inactive | RGS19-Gao conf inactive
C=CCn1c(C)cc(C(=O)COC(=O)CNC(=O)c2ccccc2)c1C	none
CS(=O)(=O)NCCOc1ccc(S(=O)(=O)NCCOc2ccccc2)cc1	RGS7-Gao reg inconclusive
CC1Cc2ccccc2N1C(=S)NC(=O)C1(C)CC1(Cl)Cl (configuration not stated)	RGS8-Gao 31, RGS4-Gao reg 8.4, RGS7-Gao reg 13, RGS16-Gao 7.2 | Biotin-avidin inactive | RGS8-Gao single inactive | RGS7-Gao confirm inactive | RGS16-Gao single inactive | RGS4-Gao confirm inactive | RGS19-Gao conf inactive
COc1ccc(CNCCC(c2ccc(OC(C)C)cc2)C(C)C)cc1OC (configuration not stated)	RGS8-Gao 142[activator] | RGS-Gao 117 | Biotin-avidin inactive | RGS8-Gao single inactive | RGS7-Gao confirm inactive | RGS16-Gao single inactive | RGS4-Gao confirm inactive | RGS19-Gao conf inactive
CSc1nc(N)nc(N(C)C)n1	RGS7-Gao reg inconclusive (no result: ABCG2 inh, ABCB1 block)
S=C1NCN(C2CCCCC2)CN1c1ccccc1	RGS7-Gao reg inconclusive (no result: ABCG2 inh, ABCB1 block)
CCOC(=O)N/N=C\c1ccc(-c2cccc(C(F)(F)F)c2)o1	none
COc1ccc2c(c1)NC(C)(C)C=C2C	RGS7-Gao reg inconclusive
CC(=O)NC1(c2ccccc2)CCN(c2cc(C)nc(-c3ccccc3)n2)CC1	none
CC1(C)CC2(CCO1)C(Nc1ccccc1)=NC(=S)N2c1ccccc1 (configuration not stated)	RGS7-Gao reg inconclusive (no result: ABCG2 inh, ABCB1 block)
Clc1ccc(/C(Cc2nc3ccccc3[nH]2)=N\Nc2ccccc2)cc1	none
